Results taken from ChEMBL document CHEMBL2346534, “Design, synthesis and in vitro anti-proliferative activity of 4,6-quinazolinediamines as potent EGFR-TK inhibitors” (Eur J Med Chem, 2013).

Columns and labels:
SK-OV-3 = experiment: Cytotoxicity against human SKOV3 cells after 48 hrs by SRB assay; assay type: functional; conditions: SK-OV-3, 48 h
In short: (§1)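 NCI 60-panel five-dose screen. Cells in RPMI 1640 with 5% FBS and 2 mM L-glutamine are plated at 5000–40,000 cells/well by doubling time and preincubated 24 h at 37 °C in 5% CO2. Drug in DMSO is tested at 0.01, 0.1, 1, 10 and 100 μM for 48 h. Cells are TCA-fixed, stained with SRB and read at 515 nm. GI50 is the concentration giving 50% reduction in net protein increase relative to time-zero and control plates.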

ACHN = experiment: Cytotoxicity against human ACHN cells after 48 hrs by SRB assay; assay type: functional
In short: (§2)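 NCI 60-panel five-dose screen. Cells in RPMI 1640 with 5% FBS and 2 mM L-glutamine, plated at 5000–40,000 cells/well by doubling time, preincubated 24 h at 37 °C/5% CO2. Drug from DMSO stock added at 0.01, 0.1, 1, 10 and 100 µM, then 48 h. TCA fixation, SRB stain, absorbance at 515 nm, time-zero plates included. GI50 = 50% reduction in net protein increase versus control.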

KM12 = experiment: Cytotoxicity against human KM12 cells after 48 hrs by SRB assay; assay type: functional; conditions: KM12, 48 h; in short: as §2
MDA-MB-468 = experiment: Cytotoxicity against human MDA-MB-468 cells after 48 hrs by SRB assay; assay type: functional; conditions: MDA-MB-468, 48 h; in short: as §1
[1] = Cytotoxicity against human EKVX cells after 48 hrs by SRB assay; assay type: functional; in short: as §2
[2] = molecular target: Epidermal growth factor receptor (Homo sapiens, UniProt P00533); experiment: Inhibition of EGFR tyrosine kinase (unknown origin) using poly (Glu,Tyr) as substrate after 30 mins by ADP-GloTM assay
LOX IMVI = experiment: Cytotoxicity against human LOXIMVI cells after 48 hrs by SRB assay; assay type: functional; in short: as §2
CCRF-CEM = experiment: Cytotoxicity against human CCRF-CEM cells after 48 hrs by SRB assay; assay type: functional; in short: as §2
HOP-62 = experiment: Cytotoxicity against human HOP62 cells after 48 hrs by SRB assay; assay type: functional; conditions: HOP-62, 48 h; in short: as §2
TK-10 = experiment: Cytotoxicity against human TK10 cells after 48 hrs by SRB assay; assay type: functional; conditions: TK-10, 48 h
In short: (§3)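 NCI 60 five-dose screen. Cells in RPMI 1640 with 5% FBS and 2 mM L-glutamine, plated at 5000–40,000 cells/well by doubling time, pre-incubated 24 h at 37 °C, 5% CO2. Time-zero plates TCA-fixed at drug addition. Final concentrations 0.01, 0.1, 1, 10 and 100 µM (DMSO stock), 48 h exposure. TCA fixation, 0.4% SRB stain, absorbance 515 nm. GI50 from [(Ti−Tz)/(C−Tz)]×100 = 50.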

SN12C = experiment: Cytotoxicity against human SN12C cells after 48 hrs by SRB assay; assay type: functional; in short: as §1
SK-MEL-28 = experiment: Cytotoxicity against human SK-MEL-28 cells after 48 hrs by SRB assay; assay type: functional; conditions: SK-MEL-28, 48 h; in short: as §1
UACC-257 = experiment: Cytotoxicity against human UACC257 cells after 48 hrs by SRB assay; assay type: functional; conditions: UACC-257, 48 h; in short: as §3
RXF 393 = experiment: Cytotoxicity against human RXF393 cells after 48 hrs by SRB assay; assay type: functional; conditions: RXF 393, 48 h; in short: as §1
U-251 = experiment: Cytotoxicity against human U251 cells after 48 hrs by SRB assay; assay type: functional; conditions: U-251, 48 h; in short: as §3
HT-29 = experiment: Cytotoxicity against human HT-29 cells after 48 hrs by SRB assay; assay type: functional; conditions: HT-29, 48 h; in short: as §2
OVCAR-3 = experiment: Cytotoxicity against human OVCAR3 cells after 48 hrs by SRB assay; assay type: functional; conditions: OVCAR-3, 48 h; in short: as §1
SF-268 = experiment: Cytotoxicity against human SF268 cells after 48 hrs by SRB assay; assay type: functional; conditions: SF-268, 48 h; in short: as §1
Malme-3M = experiment: Cytotoxicity against human MALME-3M cells after 48 hrs by SRB assay; assay type: functional; in short: as §2
A498 = experiment: Cytotoxicity against human A498 cells after 48 hrs by SRB assay; assay type: functional; conditions: A498, 48 h; in short: as §2
SK-MEL-5 = experiment: Cytotoxicity against human SK-MEL-5 cells after 48 hrs by SRB assay; assay type: functional; conditions: SK-MEL-5, 48 h; in short: as §1
SW-620 = experiment: Cytotoxicity against human SW620 cells after 48 hrs by SRB assay; assay type: functional; conditions: SW-620, 48 h; in short: as §3
NCI-H322M = experiment: Cytotoxicity against human NCI-H322M cells after 48 hrs by SRB assay; assay type: functional; in short: as §1
PC-3 = experiment: Cytotoxicity against human PC3 cells after 48 hrs by SRB assay; assay type: functional; conditions: PC-3, 48 h; in short: as §1
BT-549 = experiment: Cytotoxicity against human BT549 cells after 48 hrs by SRB assay; assay type: functional; conditions: BT-549, 48 h; in short: as §2
SK-MEL-2 = experiment: Cytotoxicity against human SK-MEL-2 cells after 48 hrs by SRB assay; assay type: functional; conditions: SK-MEL-2, 48 h; in short: as §1
HCC 2998 = experiment: Cytotoxicity against human HCC2998 cells after 48 hrs by SRB assay; assay type: functional; conditions: HCC 2998, 48 h; in short: as §2
[3] = read-out: LC50 (the source's name)

Sequence of Epidermal growth factor receptor (P00533 whole entry): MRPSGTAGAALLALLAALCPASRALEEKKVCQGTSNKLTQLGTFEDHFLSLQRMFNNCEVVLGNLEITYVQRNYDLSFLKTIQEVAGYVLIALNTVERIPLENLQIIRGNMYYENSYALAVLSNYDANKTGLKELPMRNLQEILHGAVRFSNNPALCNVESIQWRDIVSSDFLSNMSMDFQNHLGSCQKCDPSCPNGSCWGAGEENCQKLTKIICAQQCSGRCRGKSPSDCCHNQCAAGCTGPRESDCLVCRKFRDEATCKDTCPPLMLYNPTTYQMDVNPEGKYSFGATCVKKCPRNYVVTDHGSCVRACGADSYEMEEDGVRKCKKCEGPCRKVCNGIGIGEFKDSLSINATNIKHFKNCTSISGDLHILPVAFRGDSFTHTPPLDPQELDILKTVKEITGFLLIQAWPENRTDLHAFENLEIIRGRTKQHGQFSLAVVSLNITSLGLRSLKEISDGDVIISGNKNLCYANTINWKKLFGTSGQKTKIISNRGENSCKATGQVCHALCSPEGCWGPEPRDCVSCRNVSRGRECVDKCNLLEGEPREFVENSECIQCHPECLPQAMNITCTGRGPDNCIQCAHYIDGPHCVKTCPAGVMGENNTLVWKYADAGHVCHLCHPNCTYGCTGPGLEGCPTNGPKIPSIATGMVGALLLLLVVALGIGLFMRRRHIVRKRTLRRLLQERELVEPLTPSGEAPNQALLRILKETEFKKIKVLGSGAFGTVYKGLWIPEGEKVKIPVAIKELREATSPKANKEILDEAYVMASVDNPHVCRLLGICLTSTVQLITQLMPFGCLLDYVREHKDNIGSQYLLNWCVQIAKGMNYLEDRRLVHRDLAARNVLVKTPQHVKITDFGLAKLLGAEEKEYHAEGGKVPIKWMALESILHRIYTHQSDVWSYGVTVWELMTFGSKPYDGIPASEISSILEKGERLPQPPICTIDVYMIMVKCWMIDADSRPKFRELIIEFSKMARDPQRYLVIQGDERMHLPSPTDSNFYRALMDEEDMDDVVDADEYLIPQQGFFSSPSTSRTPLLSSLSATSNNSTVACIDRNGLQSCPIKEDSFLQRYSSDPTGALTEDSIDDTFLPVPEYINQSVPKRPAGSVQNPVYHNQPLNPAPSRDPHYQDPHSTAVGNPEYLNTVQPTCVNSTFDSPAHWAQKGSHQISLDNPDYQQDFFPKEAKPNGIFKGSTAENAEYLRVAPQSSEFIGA

NC(=O)Nc1ccc2ncnc(Nc3ccc(Cl)cc3)c2c1
GI50 (SK-OV-3): 3.52 µM | TGI (SK-OV-3): 20.5 µM | CC50 (SK-OV-3; [3]): > 100 µM | GI50 (ACHN): 1.47 µM | TGI (ACHN): 35.8 µM | CC50 (ACHN; [3]): > 100 µM | GI50 (KM12): 28.4 µM | TGI (KM12): > 100 µM | CC50 (KM12; [3]): > 100 µM | GI50 (MDA-MB-468): 1.09 µM | TGI (MDA-MB-468): 3.95 µM | CC50 (MDA-MB-468; [3]): > 100 µM | GI50 [1]: 0.37 µM | TGI [1]: 4.46 µM | CC50 [1, 3]: > 100 µM | IC50 [2]: 0.061 µM | GI50 (LOX IMVI): 19.3 µM | TGI (LOX IMVI): 68.7 µM | CC50 (LOX IMVI; [3]): > 100 µM | GI50 (CCRF-CEM): 16.4 µM | TGI (CCRF-CEM): > 100 µM | CC50 (CCRF-CEM; [3]): > 100 µM | GI50 (HOP-62): 21.1 µM | TGI (HOP-62): 84.4 µM | CC50 (HOP-62; [3]): > 100 µM | GI50 (TK-10): 0.98 µM | TGI (TK-10): 16.2 µM | CC50 (TK-10; [3]): > 100 µM | GI50 (SN12C): 11.1 µM | TGI (SN12C): 50 µM | CC50 (SN12C; [3]): > 100 µM | GI50 (SK-MEL-28): 26.7 µM | TGI (SK-MEL-28): > 100 µM | CC50 (SK-MEL-28; [3]): > 100 µM | GI50 (UACC-257): 23.5 µM | TGI (UACC-257): 75.2 µM | CC50 (UACC-257; [3]): > 100 µM | GI50 (RXF 393): 15.1 µM | TGI (RXF 393): 75.9 µM | CC50 (RXF 393; [3]): > 100 µM | GI50 (U-251): 23.9 µM | TGI (U-251): > 100 µM | CC50 (U-251; [3]): > 100 µM | GI50 (HT-29): 24 µM | TGI (HT-29): > 100 µM | CC50 (HT-29; [3]): > 100 µM | GI50 (OVCAR-3): 8.36 µM | TGI (OVCAR-3): 69.5 µM | CC50 (OVCAR-3; [3]): > 100 µM | GI50 (SF-268): 17.1 µM | TGI (SF-268): > 100 µM | CC50 (SF-268; [3]): > 100 µM | GI50 (Malme-3M): 22 µM | TGI (Malme-3M): 60.7 µM | CC50 (Malme-3M; [3]): > 100 µM | GI50 (A498): 0.45 µM | TGI (A498): 13 µM | CC50 (A498; [3]): 64.8 µM | GI50 (SK-MEL-5): 13.5 µM | TGI (SK-MEL-5): 30.7 µM | CC50 (SK-MEL-5; [3]): 70.1 µM | GI50 (SW-620): 39.7 µM | TGI (SW-620): > 100 µM | CC50 (SW-620; [3]): > 100 µM | GI50 (NCI-H322M): 0.36 µM | TGI (NCI-H322M): 6.64 µM | CC50 (NCI-H322M; [3]): > 100 µM | GI50 (PC-3): 16.7 µM | TGI (PC-3): 92.5 µM | CC50 (PC-3; [3]): > 100 µM | GI50 (BT-549): 18.2 µM | TGI (BT-549): 79.3 µM | CC50 (BT-549; [3]): > 100 µM | GI50 (SK-MEL-2): 15.1 µM | TGI (SK-MEL-2): 42.7 µM | CC50 (SK-MEL-2; [3]): > 100 µM | GI50 (HCC 2998): 37.6 µM | TGI (HCC 2998): > 100 µM | CC50 (HCC 2998; [3]): > 100 µM
